According to ChEMBL document CHEMBL1125754, “Synthesis and antiviral activity of 9-alkoxypurines. 2. 9-(2,3-Dihydroxypropoxy)-, 9-(3,4-dihydroxybutoxy)-, and 9-(1,4-dihydroxybut-2-oxy)purines” (J Med Chem, 1991):

What was measured:
Human alphaherpesvirus 1 = experiment: Compound was tested for its antiviral activity against HSV-1 (SC16) using plaque reduction assay.; type: functional, organism-based
Outline: (§1)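 MRC-5 cell monolayers were infected with about 50 PFU of virus. Compounds were present at various concentrations for the whole incubation; stocks were 10 mg/mL in Me2SO, diluted in culture medium. IC50 is the concentration that cut plaque count to 50% of untreated controls.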

Human alphaherpesvirus 3 [1] = experiment: Compound was tested for its antiviral activity against VZV (Ellen) using plaque reduction assay.; type: functional, organism-based; outline: as §1
Human alphaherpesvirus 2 [2] = experiment: Compound was tested for its antiviral activity against HSV-2 (MS) using plaque reduction assay.; type: functional, organism-based; outline: as §1
Human alphaherpesvirus 2 [3] = experiment: Compound was tested for its antiviral activity against HSV-2(MS) using plaque reduction assay.; type: functional, organism-based; outline: as §1
Human alphaherpesvirus 3 [4] = experiment: Compound was tested for its antiviral activity against VZV(Ellen) using plaque reduction assay.

SMILES	IC50 (Human alphaherpesvirus 1) [µM]	IC50 (Human alphaherpesvirus 3 [1]) [µM]	IC50 (Human alphaherpesvirus 2 [2]) [µM]	IC50 (Human alphaherpesvirus 2 [3]) [µM]	IC50 (Human alphaherpesvirus 3 [4]) [µM]
Nc1nc(O)c2ncn(O[C@H](CO)CCO)c2n1	36	8.3	> 390	–	–
Nc1nc(O)c2ncn(O[C@@H](CO)CCO)c2n1	390	> 390	> 390	–	–
Nc1nc(O)c2ncn(OC[C@@H](O)CO)c2n1	2.7	62	0.46	–	–
Nc1nc(O)c2ncn(OC(CO)CCO)c2n1 (centres undefined)	43	30	> 390	–	–
Nc1nc2c(ncn2COCCO)c(=O)[nH]1 [ACYCLOVIR]	4.8	–	–	1.2	15

Continued, in another order:

IC50 (Human alphaherpesvirus 1) [µM]	IC50 (Human alphaherpesvirus 3 [1]) [µM]	IC50 (Human alphaherpesvirus 2 [2]) [µM]	SMILES	IC50 (Human alphaherpesvirus 2 [3]) [µM]	IC50 (Human alphaherpesvirus 3 [4]) [µM]
7.9	154	2.8	Nc1nc(O)c2ncn(OCC(O)CO)c2n1 (centres undefined)	–	–
> 415	> 415	> 415	Nc1nc(O)c2ncn(OC[C@H](O)CO)c2n1	–	–
> 390	> 390	> 390	Nc1nc(O)c2ncn(OCCC(O)CO)c2n1 (centres undefined)	–	–
